{"data": "Assay results gathered from unrelated publications", "note": "Protocols differ between the studies behind these lines."}
{"Compound": "Cc1nc2ccc(-c3ccc(OC(F)(F)F)cc3)cc2c(O)c1C#N", "target or system": "HEK293", "assay": "cell growth or viability", "measurement": "IC50", "value": "> 10 µM"}
{"Compound": "O=C1NN=C(N=Cc2ccc(O)c(O)c2)C1=NNn1c(-c2ccccc2)nc2ccccc2c1=O", "target or system": "Trichophyton rubrum", "assay": "microbial growth, broth dilution", "measurement": "MIC", "value": "107 µM"}
{"Compound": "O=C(Nc1ccccc1-c1ccc(F)c(F)c1)c1nccnc1C(F)(F)F", "target or system": "Rhizoctonia solani", "assay": "microbial growth", "measurement": "EC50", "value": "0.2 µg/mL"}
{"Compound": "CN1CCCC(CN2CCN(Cc3ccc(-c4cccc(-c5nc6ccccc6[nH]5)c4)cc3)CC2)C1 (stereo not shown)", "target or system": "HEK293", "assay": "cell growth or viability", "measurement": "IC50", "value": "> 10 µM"}
{"Compound": "COc1ccc(S(=O)(=O)c2ccc(C)cc2)c(OC)c1OC", "target or system": "Leishmania braziliensis", "assay": "parasite growth, MTT", "conditions": "24 h, promastigote", "measurement": "IC50", "value": "91.7 µM"}
{"Compound": "Cc1cccc2cc(CNCC3(N4CCCC4)COC3)cnc12", "target or system": "T98G", "assay": "cell growth or viability", "conditions": "30 µM, 48 h", "measurement": "viability", "value": "92.1%"}
{"Compound": "COc1ccc(Nc2c(-c3ccc4c(c3)OCO4)nc3ncccn23)cc1", "target or system": "Leishmania amazonensis", "assay": "parasite growth, MTT", "conditions": "72 h, promastigote", "measurement": "IC50", "value": "> 100 µM"}
{"Compound": "FC1CCN(C2(CNCc3ccc(-c4ccccc4Cl)o3)COC2)C1 (stereo not shown)", "target or system": "GBM6", "assay": "cell growth or viability", "conditions": "30 µM, 48 h", "measurement": "viability", "value": "47.4%"}
{"Compound": "COc1ccc([S+]([O-])c2ccccc2)c(OC)c1OC (stereo not shown)", "target or system": "Leishmania braziliensis", "assay": "parasite growth, MTT", "conditions": "24 h, promastigote", "measurement": "IC50", "value": "62.6 µM"}
{"Compound": "Cc1ccc(/C=C2/SC(=Nc3ccccc3)NC2=O)c(C)c1", "target or system": "HEK293", "assay": "cell growth or viability", "measurement": "IC50", "value": "> 10 µM"}
{"Compound": "COc1cccc(-c2nc3ncccn3c2NC(C)(C)CC(C)(C)C)c1", "target or system": "Leishmania amazonensis", "assay": "parasite growth, MTT", "conditions": "72 h, promastigote", "measurement": "IC50", "value": "17 µM"}
{"Compound": "CC1=NN(CNC(=O)c2ccccc2)C(=O)C1=NNn1c(-c2ccccc2)nc2ccccc2c1=O", "target or system": "Trichophyton rubrum", "assay": "microbial growth, broth dilution", "measurement": "MIC", "value": "104 µM"}
{"Compound": "Cc1[nH]c(C)c(-c2ccc(OCCCCSc3ccncc3)cc2)c(=O)c1Br", "target or system": "HEK293", "assay": "cell growth or viability", "measurement": "IC50", "value": "> 10 µM"}
{"Compound": "CC(C)(C)CC(C)(C)Nc1c(-c2ccc(Cl)cc2)nc2ncccn12", "target or system": "Leishmania amazonensis", "assay": "parasite growth, MTT", "conditions": "72 h, promastigote", "measurement": "IC50", "value": "36.4 µM"}
{"Compound": "Cc1[nH]c(C)c(C(F)(F)F)c(=O)c1-c1ccc(Oc2ccc(OC(F)(F)F)cc2)cc1", "target or system": "HEK293", "assay": "cell growth or viability", "measurement": "IC50", "value": "> 10 µM"}
{"Compound": "O=C1NN=C(N=Cc2ccc(O)cc2O)C1=NNn1c(-c2ccccc2)nc2ccccc2c1=O", "target or system": "Trichophyton rubrum", "assay": "microbial growth, broth dilution", "measurement": "MIC", "value": "53.5 µM"}
